Laboratory results from ChEMBL document CHEMBL1127669, “Conformationally constrained peptides and semipeptides derived from RGD as potent inhibitors of the platelet fibrinogen receptor and platelet aggregation” (J Med Chem, 1994).
Starred links: 1 amine or outer side, 2 acyl side, 3 side chain; linkers in the order of their positions; H or OH if unused. Positions of bridges follow the written chain, without caps; N, C: chain ends. Non-standard residues stand in square brackets, D forms with d. Residues, ends and D or L forms follow the SMILES beside them. *: point of attachment. X2 = O=C(CN([C@@H](CS[*:3])C(=O)[*:2])[*:1])c1ccccc1; X4 = O=C([C@@H](N[*:1])[C@@H](S[*:3])c1ccccc1)[*:2]; X1 = O=C([C@@H](N[*:1])[C@H](S[*:3])c1ccccc1)[*:2]; NMeR = CN[C@@H](CCCNC(=N)N)C(=O)O; Pen = CC(C)(S)[C@H](N)C(=O)O; Pentanoyl = CCCCC(=O)*; Bz = O=C(c1ccccc1)*; X3 = CC(S)C(=O)*

Tests used:
[1] = target: Integrin alpha-IIb/beta-3 (Homo sapiens, UniProt P05106+P08514); assay: Tested for inhibition of fibrinogen binding to purified GPIIb/IIIa isolated from human platelets and reconstituted in liposomes
Method in brief: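 Displacement of [¹²⁵I]fibrinogen from purified human platelet GPIIb/IIIa incorporated into phospholipid vesicles. Values without statistical limits come from a single determination.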

Canis familiaris = species: Canis familiaris; assay: Inhibition of platelet aggregation in canine platelet rich plasma induced by ADP; format: functional, Canis lupus familiaris
Method in brief: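 Citrated canine PRP aggregation read optically by light transmittance. Peptide stock was 12 mM in 0.2 M acetic acid. Final 200 µM peptide and 10 µM ADP, pH 7.7, after 5-min preincubation with peptide.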

Chain of Integrin alpha-IIb/beta-3 (P05106 27-788 limits assumed): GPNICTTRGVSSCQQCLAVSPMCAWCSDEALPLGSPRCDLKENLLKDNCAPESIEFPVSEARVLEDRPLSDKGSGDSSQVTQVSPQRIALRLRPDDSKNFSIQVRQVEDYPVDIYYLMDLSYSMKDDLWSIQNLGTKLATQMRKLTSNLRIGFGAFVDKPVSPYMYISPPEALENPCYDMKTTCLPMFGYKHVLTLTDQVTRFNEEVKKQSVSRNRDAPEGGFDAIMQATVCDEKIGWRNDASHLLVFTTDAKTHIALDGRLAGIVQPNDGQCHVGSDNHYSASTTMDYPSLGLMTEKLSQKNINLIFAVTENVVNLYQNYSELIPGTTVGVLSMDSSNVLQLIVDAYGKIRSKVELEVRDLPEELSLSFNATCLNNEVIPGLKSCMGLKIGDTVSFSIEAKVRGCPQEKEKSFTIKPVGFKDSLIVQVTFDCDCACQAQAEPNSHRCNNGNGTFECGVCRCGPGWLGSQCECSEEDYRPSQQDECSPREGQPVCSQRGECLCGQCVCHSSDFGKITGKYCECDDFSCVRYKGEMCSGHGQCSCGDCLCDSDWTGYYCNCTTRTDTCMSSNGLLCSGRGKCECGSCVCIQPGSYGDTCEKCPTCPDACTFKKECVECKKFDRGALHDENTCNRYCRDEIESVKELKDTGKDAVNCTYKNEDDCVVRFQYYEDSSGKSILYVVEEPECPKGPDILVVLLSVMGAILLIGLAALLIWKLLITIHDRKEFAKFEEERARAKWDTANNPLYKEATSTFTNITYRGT
Chain of Integrin alpha-IIb/beta-3 (P08514 32-887 limits assumed): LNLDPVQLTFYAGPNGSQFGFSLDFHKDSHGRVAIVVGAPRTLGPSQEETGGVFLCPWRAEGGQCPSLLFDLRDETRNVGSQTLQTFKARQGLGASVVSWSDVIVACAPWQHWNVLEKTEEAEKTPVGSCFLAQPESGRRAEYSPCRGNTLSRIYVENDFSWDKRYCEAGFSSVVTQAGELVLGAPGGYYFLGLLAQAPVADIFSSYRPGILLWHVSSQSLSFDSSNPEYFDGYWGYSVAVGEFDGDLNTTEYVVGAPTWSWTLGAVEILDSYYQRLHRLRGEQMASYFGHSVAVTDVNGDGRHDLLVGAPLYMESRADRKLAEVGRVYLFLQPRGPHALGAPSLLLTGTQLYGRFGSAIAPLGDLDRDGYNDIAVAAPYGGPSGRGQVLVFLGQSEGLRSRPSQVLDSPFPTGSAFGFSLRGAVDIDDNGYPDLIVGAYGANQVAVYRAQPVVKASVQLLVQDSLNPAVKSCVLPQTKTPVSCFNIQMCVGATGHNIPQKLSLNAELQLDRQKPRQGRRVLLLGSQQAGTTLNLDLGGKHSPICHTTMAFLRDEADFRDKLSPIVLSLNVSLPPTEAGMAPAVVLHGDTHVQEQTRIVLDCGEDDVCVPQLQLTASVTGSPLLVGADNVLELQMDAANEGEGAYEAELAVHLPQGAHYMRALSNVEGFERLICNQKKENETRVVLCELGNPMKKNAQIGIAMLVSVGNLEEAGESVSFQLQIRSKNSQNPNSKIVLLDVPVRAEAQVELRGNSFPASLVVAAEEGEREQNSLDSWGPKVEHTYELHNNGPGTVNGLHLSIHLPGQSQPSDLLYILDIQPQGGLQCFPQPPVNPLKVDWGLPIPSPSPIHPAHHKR
Chain of Integrin alpha-IIb/beta-3 (P08514 891-1039 limits assumed): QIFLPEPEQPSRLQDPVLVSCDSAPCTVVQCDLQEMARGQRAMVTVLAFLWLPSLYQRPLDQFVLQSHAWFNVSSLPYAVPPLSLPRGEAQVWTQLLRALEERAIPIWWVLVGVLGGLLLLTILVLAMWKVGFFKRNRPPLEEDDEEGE

SMILES | Ki [1] | IC50 (Canis familiaris; Canis lupus familiaris, Plasma) | IC50 (Canis familiaris)
CC(=O)N[C@@H](CCCN=C(N)N)C(=O)NCC(=O)N[C@@H](CC(=O)O)C(N)=O | 4.2 µM |  | 
CN1C(=O)c2ccccc2SSc2ccccc2NC(=O)[C@H](CC(=O)O)NC(=O)CNC(=O)[C@H]1CCCN=C(N)N |  | 26 µM | 
CC(=O)N[C@@H]1CSSC(C)(C)[C@H](C(N)=O)NC(=O)[C@@H](CC(=O)O)NC(=O)CNC(=O)[C@H](CCCNC(=N)N)NC1=O | 0.72 µM | 4.12 µM | 
CN1CC(=O)N[C@@H](CCCNC(=N)N)C(=O)NCC(=O)N[C@@H](CC(=O)O)C(=O)Nc2ccccc2SSc2ccccc2C1=O | 0.143 µM | 3.46 µM | 
CC(=O)N[C@@H]1CSSC(C)(C)[C@H](C(N)=O)NC(=O)[C@@H](CC(=O)O)NC(=O)CNC(=O)[C@@H](CCCN=C(N)N)N(Cc2ccccc2)C1=O | > 100 µM | 7.74 µM | 
CN1C(=O)[C@@H]2CCCN2C(=O)c2ccccc2SSc2ccccc2NC(=O)[C@H](CC(=O)O)NC(=O)CNC(=O)[C@@H]1CCCN=C(N)N | 0.82 µM | 1.01 µM | 
CN1CC(=O)N(C)[C@@H](CCCN=C(N)N)C(=O)NCC(=O)N[C@@H](CC(=O)O)C(=O)Nc2ccccc2SSc2ccccc2C1=O | 0.0245 µM | 0.102 µM | 
CN1C(=O)c2ccccc2SSCCNC(=O)[C@@H](CC(=O)O)NC(=O)CNC(=O)[C@H]1CCCNC(=N)N | 0.0095 µM | 0.236 µM | 
CC(=O)N[C@@H]1CSSC(C)(C)[C@H](C(N)=O)NC(=O)[C@@H](CC(=O)O)NC(=O)CNC(=O)[C@H](CCCN=C(N)N)N(C)C1=O | 0.082 µM | 1.79 µM | 
CN1C(=O)c2ccccc2SSc2ccccc2NC(=O)[C@@H](CC(=O)O)NC(=O)CNC(=O)[C@@H]1CCCN=C(N)N |  | 0.6 µM | 
CC(=O)N[C@H]1CSSC(C)(C)[C@H](C(N)=O)NC(=O)[C@@H](CC(=O)O)NC(=O)CNC(=O)[C@@H](CCCNC(=N)N)NC1=O | 2.65 µM | 98.7 µM | 
CC(=O)N[C@@H]1CSSC(C)(C)[C@H](C(N)=O)NC(=O)[C@H](CC(=O)O)NC(=O)CNC(=O)[C@@H](CCCNC(=N)N)NC1=O | > 1000 µM | > 200 µM | 
CC(=O)N[C@H]1CSSC(C)(C)[C@@H](C(N)=O)NC(=O)[C@H](CC(=O)O)NC(=O)CNC(=O)[C@H](CCCNC(=N)N)N(C)C(=O)[C@@H]2CCCN2C1=O | > 10 µM |  | 
CC(=O)N[C@@H]1CSSC(C)(C)[C@H](C(N)=O)NC(=O)[C@@H](CC(=O)O)NC(=O)CNC(=O)[C@@H](CCCN=C(N)N)N(C)C(=O)[C@@H]2CCCN2C1=O |  | 24.4 µM | 
CC(=O)N[C@H]1CSSC(C)(C)[C@@H](C(=O)O)NC(=O)[C@H](CC(=O)O)NC(=O)CNC(=O)[C@H](CCCN=C(N)N)N(C)C1=O (Ac-C[NMeR]GD[Pen]-OH; disulfide 1-5) | 0.0085 µM | 0.08 µM | 
CC(=O)N[C@H]1CSS[C@H](c2ccccc2)[C@@H](C(N)=O)NC(=O)[C@H](CC(=O)O)NC(=O)CNC(=O)[C@H](CCCN=C(N)N)N(C)C1=O (Ac-C[NMeR]GD[X1]-NH2; disulfide 1-5) | 0.125 µM | 0.098 µM | 
CC(=O)N[C@H]1CSS[C@H](c2ccccc2)[C@@H](C(=O)O)NC(=O)[C@H](CC(=O)O)NC(=O)CNC(=O)[C@H](CCCNC(=N)N)N(C)C1=O (Ac-C[NMeR]GD[X1]-OH; disulfide 1-5) | 0.0021 µM |  | 
CC(=O)N[C@H]1CSS[C@H](c2ccccc2)[C@@H](C(=O)O)NC(=O)[C@H](CC(=O)O)NC(=O)CNC(=O)[C@H](CCCN=C(N)N)N(C)C1=O (Ac-C[NMeR]GD[X1]-OH; disulfide 1-5) |  | 0.04 µM | 
CC(=O)N[C@H]1CSS[C@@H](c2ccccc2)[C@@H](C(N)=O)NC(=O)[C@H](CC(=O)O)NC(=O)CNC(=O)[C@H](CCCNC(=N)N)N(C)C1=O (Ac-C[NMeR]GD[X4]-NH2; disulfide 1-5) | 0.045 µM |  | 
CC(=O)N[C@H]1CSS[C@@H](c2ccccc2)[C@@H](C(N)=O)NC(=O)[C@H](CC(=O)O)NC(=O)CNC(=O)[C@H](CCCN=C(N)N)N(C)C1=O (Ac-C[NMeR]GD[X4]-NH2; disulfide 1-5) |  | 0.05 µM | 
CN1C(=O)[C@@H](NC(=O)c2ccccc2)CSSC(C)(C)[C@@H](C(N)=O)NC(=O)[C@H](CC(=O)O)NC(=O)CNC(=O)[C@@H]1CCCN=C(N)N (Bz-C[NMeR]GD[Pen]-NH2; disulfide 1-5) | 0.0137 µM | 0.2 µM | 
CN1C(=O)[C@@H](N)CSSC(C)(C)[C@@H](C(N)=O)NC(=O)[C@H](CC(=O)O)NC(=O)CNC(=O)[C@@H]1CCCN=C(N)N (H-C[NMeR]GD[Pen]-NH2; disulfide 1-5) | 0.0093 µM | 0.2 µM | 

SMILES | Ki [1] | IC50 (Canis familiaris; Canis lupus familiaris, Plasma) | IC50 (Canis familiaris)
CN1C(=O)[C@@H](N)CSSC(C)(C)[C@@H](C(=O)O)NC(=O)[C@H](CC(=O)O)NC(=O)CNC(=O)[C@@H]1CCCN=C(N)N (H-C[NMeR]GD[Pen]-OH; disulfide 1-5) | 0.0048 µM | 0.12 µM | 
CN1C(=O)[C@@H](NCC(=O)c2ccccc2)CSSC(C)(C)[C@@H](C(N)=O)NC(=O)[C@H](CC(=O)O)NC(=O)CNC(=O)[C@@H]1CCCN=C(N)N (H-[X2][NMeR]GD[Pen]-NH2; disulfide 1-5) | 0.035 µM | 0.28 µM | 
CCCCC(=O)N[C@H]1CSSC(C)(C)[C@@H](C(N)=O)NC(=O)[C@H](CC(=O)O)NC(=O)CNC(=O)[C@H](CCCN=C(N)N)N(C)C1=O (Pentanoyl-C[NMeR]GD[Pen]-NH2; disulfide 1-5) | 0.026 µM | 0.25 µM | 
CC(S)C(=O)N[C@H]1CSSC(C)(C)[C@@H](C(N)=O)NC(=O)[C@H](CC(=O)O)NC(=O)CNC(=O)[C@H](CCCN=C(N)N)N(C)C1=O (stereo partly specified) (X3-C[NMeR]GD[Pen]-NH2; disulfide 1-5) | 0.0243 µM | 0.34 µM | 
CC(=O)N[C@H]1CSSC[C@@H](C(N)=O)NC(=O)[C@H](CC(=O)O)NC(=O)CNC(=O)[C@H](CCCN=C(N)N)NC1=O (single isomer, unassigned) |  | 16.2 µM | 
CC(=O)N[C@H]1CSSC(C)(C)[C@@H](C(N)=O)NC(=O)[C@H](CC(=O)O)NC(=O)CNC(=O)[C@H](CCCN=C(N)N)NC(=O)CNC1=O (single isomer, unassigned) [listing 1 of 2 here] | 0.61 µM |  | 
CC(=O)N[C@H]1CSSC(C)(C)[C@@H](C(N)=O)NC(=O)[C@H](CC(=O)O)NC(=O)CNC(=O)[C@H](CCCN=C(N)N)NC(=O)CNC1=O (single isomer, unassigned) [listing 2 of 2 here] |  | 11.4 µM | 
CN1C(=O)c2ccccc2SSc2ccccc2NC(=O)[C@H](CC(=O)O)NC(=O)CNC(=O)[C@@H]1CCCN=C(N)N (single isomer, unassigned) |  | 0.09 µM | 
CCN1C(=O)[C@@H](NC(C)=O)CSSC(C)(C)[C@@H](C(N)=O)NC(=O)[C@H](CC(=O)O)NC(=O)CNC(=O)[C@@H]1CCCN=C(N)N (single isomer, unassigned) |  | 0.9 µM | 
CCN1C(=O)[C@H](NC(C)=O)CSSC(C)(C)[C@H](C(N)=O)NC(=O)[C@@H](CC(=O)O)NC(=O)CNC(=O)[C@H]1CCCNC(=N)N (single isomer, unassigned) | 0.065 µM |  | 
CC(=O)N[C@H]1CSSC(C)(C)[C@@H](C(N)=O)NC(=O)[C@H](CC(=O)O)NC(=O)CNC(=O)[C@H](CCCNC(=N)N)NC(=O)CN(C)C1=O (single isomer, unassigned) | 0.077 µM |  | 
CC(=O)N[C@H]1CSSC(C)(C)[C@@H](C(N)=O)NC(=O)[C@H](CC(=O)O)NC(=O)CNC(=O)[C@H](CCCN=C(N)N)NC(=O)CN(C)C1=O (single isomer, unassigned) |  | 1.2 µM | 
N=C(N)NCCC[C@@H]1NC(=O)c2ccccc2SSC[C@@H](C(N)=O)NC(=O)[C@H](CC(=O)O)NC(=O)CNC1=O (single isomer, unassigned) |  | 8.08 µM | 
CC(=O)N[C@H]1CSSc2ccccc2NC(=O)[C@H](CC(=O)O)NC(=O)CNC(=O)[C@H](CCCNC(=N)N)NC1=O (single isomer, unassigned) | 0.28 µM |  | 
CC(=O)N[C@H]1CSSc2ccccc2NC(=O)[C@H](CC(=O)O)NC(=O)CNC(=O)[C@H](CCCN=C(N)N)NC1=O (single isomer, unassigned) |  | 9.71 µM | 
CC(=O)N[C@H]1CSSc2ccccc2NC(=O)[C@H](CC(=O)O)NC(=O)CNC(=O)[C@H](CCCN=C(N)N)N(C)C1=O (single isomer, unassigned) |  | 0.17 µM | 
CC(=O)N[C@H]1CSSc2ccccc2NC(=O)[C@H](CC(=O)O)NC(=O)CNC(=O)[C@H](CCCNC(=N)N)N(C)C1=O (single isomer, unassigned) | 0.026 µM |  | 
CC(=O)N[C@H]1CSSC(C)(C)[C@@H](C(N)=O)NC(=O)[C@H](CC(=O)O)N(C)C(=O)CNC(=O)[C@H](CCCNC(=N)N)NC1=O (single isomer, unassigned) | 25.3 µM |  | 
CC(=O)N[C@H]1CSSC(C)(C)[C@@H](C(N)=O)NC(=O)[C@H](CC(=O)O)N(C)C(=O)CNC(=O)[C@H](CCCN=C(N)N)NC1=O (single isomer, unassigned) |  | 137 µM | 
CC(=O)N[C@H]1CSSC(C)(C)[C@@H](C(N)=O)NC(=O)[C@H](CC(=O)O)N(C)C(=O)CNC(=O)[C@H](CCCN=C(N)N)N(C)C1=O (single isomer, unassigned) |  | 23.4 µM | 
CC(=O)N[C@H]1CSSC(C)(C)[C@@H](C(N)=O)NC(=O)[C@H](CC(=O)O)N(C)C(=O)CNC(=O)[C@H](CCCNC(=N)N)N(C)C1=O (single isomer, unassigned) | 7.04 µM |  | 
CC(=O)N[C@@H]1CSSC(C)(C)[C@H](C(N)=O)NC(=O)C(CC(=O)O)NC(=O)CNC(=O)C(CCCN=C(N)N)NC1=O (single isomer, unassigned; 12) |  |  | 4.12 µM
